From PMC3586205 (European journal of pharmacology, 2012)
“Also recorded” adds a separate entry of the source. Like-named read-outs stand apart in the source and are kept apart here.

Experiments:
food intake in mice [1] = assay: Feeding behavior: 1-h food intake after 24-h food deprivation; assay type: in vivo; conditions: for decrease in feeding compared to vehicle: 60 min pre-session, significant
[2] = biological target: T1, human cannabinoid CB1 receptor (Homo sapiens, UniProt P21554); assay: Cannabinoid CB1 receptor radioligand binding, displacement of [3H]CP55,940
[3] = biological target: T2, human cannabinoid CB2 receptor (Homo sapiens, UniProt P34972); assay: Cannabinoid CB2 receptor radioligand binding, displacement of [3H]CP55,940
Procedure, shortened: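 CHO cells stably expressing human CB2 receptor; membranes made in 50 mM Tris-HCl, 3 mM MgCl2, 1 mM EGTA, pH 7.4. Membrane (10 μg protein) incubated with 1 nM [3H]CP55,940 and varying test compound in 50 mM Tris-HCl pH 7.4, 3 mM MgCl2, 0.2 mM EGTA, 0.5% BSA, 60 min at 30 °C. Non-specific binding was taken with 1 μM unlabeled CP55,940. Bound and free were separated by GF/B filtration with cold Tris-BSA washes, then counted by liquid scintillation.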

[4] = test system: spontaneous activity in mice; conditions: cited from earlier work; for SA ED50 (95% confidence limits): i.v.
ring immobility in mice = conditions: cited from earlier work
[5] = biological target: T2, human cannabinoid CB2 receptor; conditions: read-out: CB2 Ki (± SEM), displacement of [3H]CP55,940, cited from earlier work
[6] = test system: rectal temperature in mice; conditions: cited from earlier work; for RT ED50 (95% confidence limits): i.v.; for RT (maximum effect): 30 mg/kg i.v.
[7] = biological target: T1, human cannabinoid CB1 receptor; conditions: cited from earlier work
[8] = test system: tail flick latency in mice; conditions: cited from earlier work; for %MPE tail flick ED50 (95% confidence limits): i.v.; for %MPE tail flick (maximum effect): 30 mg/kg i.v.; for %MPE, maximum possible antinociceptive effect in tail flick (maximum effect): 10 mg/kg i.v.
[9] = test system: cannabinoid agonist-like effects in mice; conditions: cited from earlier work; for profile in test battery: ref Wiley et al. (2011); for % of maximal cannabinoid agonist-like activity in each of the four tests: ref Wiley et al. (2012)
food intake in mice [10] = conditions: ref Wiley et al., cited from earlier work; for dose (as low as) that suppressed eating: same food intake protocol, 2005
[11] = test system: spontaneous activity in mice; assay: Spontaneous; assay type: in vivo; conditions: 30 mg/kg i.v.
Procedure, shortened: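 Separate groups of mice per dose were injected i.v. with vehicle (ethanol:Emulphor-620:saline 1:1:18) or test compound. Five minutes later each was placed in an activity chamber for 10 min. Total photobeam interruptions were counted and expressed as % inhibition of the vehicle group. ED50s were derived by log-dose linear regression, taking 90% inhibition as maximal.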

[12] = test system: tail flick latency in mice; assay: Tail flick antinociception, mouse test battery; assay type: in vivo; conditions: 30 mg/kg i.v.
Procedure, shortened: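 Baseline tail-flick latency was taken to radiant heat (bright light) before i.v. injection of vehicle (ethanol:Emulphor-620:saline 1:1:18) or test compound. Latency was re-measured 20 min post-injection with a 10 s cutoff. Result expressed as %MPE = [(test−control latency)/(10−control)] × 100, separate groups per dose.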

[13] = present study and H.A. Navarro, personal communication
[14] = read-out: CB1 Ki (± SEM), displacement of [3H]CP55,940, ref Wiley et al. (2012)
[15] = read-out: CB1 Ki (± SEM), displacement of [3H]CP55,940, ref Wiley et al. (2011)
[16] = read-out: CB1 receptor binding affinity Ki, ref Wiley et al., 2005
[17] = 3 mg/kg i.v., ref Wiley et al. (2012)
[18] = 10 mg/kg i.v., stim=stimulation, ref Wiley et al. (2012)
[19] = 10 mg/kg i.v., ref Wiley et al. (2012)
[20] = 30 mg/kg i.v., ref Wiley et al. (2001)

T2 sequence (P34972 whole entry): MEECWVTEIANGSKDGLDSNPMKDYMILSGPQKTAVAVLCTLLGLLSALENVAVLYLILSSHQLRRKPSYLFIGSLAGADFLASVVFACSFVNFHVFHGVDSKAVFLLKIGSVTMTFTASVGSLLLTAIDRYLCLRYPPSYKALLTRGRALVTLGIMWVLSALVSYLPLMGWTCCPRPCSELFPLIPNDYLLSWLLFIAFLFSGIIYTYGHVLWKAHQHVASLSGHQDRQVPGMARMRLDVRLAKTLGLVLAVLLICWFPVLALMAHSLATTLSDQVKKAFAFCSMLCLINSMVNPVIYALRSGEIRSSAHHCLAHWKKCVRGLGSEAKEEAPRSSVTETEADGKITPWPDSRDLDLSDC
T1 sequence (P21554 whole entry): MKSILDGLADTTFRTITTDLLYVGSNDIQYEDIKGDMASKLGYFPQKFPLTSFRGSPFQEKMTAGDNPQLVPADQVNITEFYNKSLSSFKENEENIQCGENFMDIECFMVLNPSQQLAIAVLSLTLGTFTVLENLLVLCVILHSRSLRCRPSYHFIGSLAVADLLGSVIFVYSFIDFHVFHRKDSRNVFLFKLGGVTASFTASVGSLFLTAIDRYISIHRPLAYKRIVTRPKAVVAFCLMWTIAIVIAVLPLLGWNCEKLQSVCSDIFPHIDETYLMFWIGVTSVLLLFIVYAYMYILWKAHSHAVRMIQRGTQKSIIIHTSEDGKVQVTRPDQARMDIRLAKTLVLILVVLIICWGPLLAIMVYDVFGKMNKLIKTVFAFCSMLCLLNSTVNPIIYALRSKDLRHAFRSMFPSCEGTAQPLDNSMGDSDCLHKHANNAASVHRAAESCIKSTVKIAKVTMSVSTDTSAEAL

## Hemopressin [reference compound]
Food intake in mice [1]; doses up to 3 mg/kg i.p.
  effect on food intake: did not affect food intake; also recorded: did not affect feeding
[2]; [13]
  displacement of [3H]CP55,940 from CB1 receptors: failed to displace
[3]; [13]
  displacement of [3H]CP55,940 from CB2 receptors: failed to displace

## N-allyl carboxamide analog [Compound O-4373]
Food intake in mice [1]; 30 mg/kg i.p.
  decrease in feeding compared to vehicle: 73%
[4]; ref Wiley et al. (2012)
  SA ED50 (95% confidence limits): 2.3 (1.0–5.2) mg/kg
Ring immobility in mice; i.v., ref Wiley et al. (2012)
  RI ED50 (95% confidence limits): 4.2 (2.5–7.0) mg/kg
[5]; ref Wiley et al. (2012)
  Ki: 1700 nM
[6]; ref Wiley et al. (2012)
  RT ED50 (95% confidence limits): 2.9 (2.1–5.0) mg/kg
[7]; [14]
  Ki: 147 nM

## CCS(=O)(=O)NCCCC#CCc1cc(O)c2c(c1)OC(C)(C)[C@@H]1CC=C(C)C[C@@H]21 [Compound O-1991, N-{6-[(6aR,10aR)-1-hydroxy-6,6,9-trimethyl-6a,7,10,10a-tetrahydro-6H-benzo[c]chromen-3-yl]hex-4-yn-1-yl}ethane-sulfonamide]
Food intake in mice [1]; 56 mg/kg i.p.
  decrease in feeding compared to vehicle: 79%
Food intake in mice [1]; i.p.
  dose that significantly decreased feeding: 56 mg/kg
[4]; ref Wiley et al. (2011)
  SA ED50 (95% confidence limits): 2 (1–3) mg/kg
[8]; ref Wiley et al. (2011)
  %MPE tail flick ED50 (95% confidence limits): 0.9 (0.6–1.4) mg/kg
[9]
  profile in test battery: exhibit agonist-like in vivo effects
[5]; ref Wiley et al. (2011)
  Ki: 1.4 nM
[6]; ref Wiley et al. (2011)
  RT ED50 (95% confidence limits): 0.8 (0.4–1.6) mg/kg
[7]; [15]
  Ki: 30 nM

## Cc1c(C(=O)NN2CCCCC2)nn(-c2ccc(Cl)cc2Cl)c1-c1ccc(CCCCCN=[N+]=[N-])cc1 [Compound O-3257, 5-(4-(5-azidopentyl)phenyl)-1-(2,4-dichlorophenyl)-4-methyl-N-(piperidin-1-yl)-1H-pyrazole-3-carboxamide, reference compound]
Food intake in mice [10]
  dose (as low as) that suppressed eating: 1 mg/kg
[7]; [16]
  Ki: 2.2 nM

## CC1=CC[C@@H]2[C@@H](C1)c1ccc(CC#CCCCC(=O)NCCc3ccc(S(N)(=O)=O)cc3)cc1OC2(C)C [Compound O-1720]
Food intake in mice [1]; 100 mg/kg i.p.
  decrease in feeding compared to vehicle: 24%
Food intake in mice [1]; i.p.
  dose that significantly decreased feeding: 100 mg/kg
[2]; read-out: CB1 Ki (± SEM), displacement of [3H]CP55,940
  Ki: 921 nM
[3]; read-out: CB2 Ki (± SEM), displacement of [3H]CP55,940
  Ki: 787 nM

## CC1=CCC2C(C1)c1c(O)cc(CC#CCCCNS(C)(=O)=O)cc1OC2(C)C (centres unmarked) [Compound O-2050, 3-(6′-methane-sulfamidohex-2-yne)-Δ^8-tetrahydrocannabinol]
[4]; 30 mg/kg i.v., ref Wiley et al. (2011)
  SA, % inhibition of activity of vehicle control group (maximum effect): 69% (30)
[8]; ref Wiley et al. (2011)
  %MPE tail flick (maximum effect): inactive (30)
[9]
  profile in test battery: did not affect responses in the in vivo test battery
[5]; ref Wiley et al. (2011)
  Ki: 0.2 nM
[6]; ref Wiley et al. (2011)
  RT (maximum effect): inactive (30)
Food intake in mice [10]; same procedure, 2011
  effect on food intake: decrease food intake
[7]; read-out: CB1 Ki (± SEM)
  Ki: 2.5 nM

## 3-bromopropyl carboxamide analog [Compound O-2154]
Food intake in mice [1]; 56 mg/kg i.p.
  decrease in feeding compared to vehicle: 60%
[4]; [17]
  SA, % inhibition of activity of vehicle control group (single dose): 70% (3)
[8]; [17]
  %MPE in tail flick (single dose): 50% (3)
Ring immobility in mice; [17]
  RI, % time immobile (single dose): 35% (3)
[9]; 3 mg/kg
  % of maximal cannabinoid agonist-like activity in each of the four tests: at least 50%
[5]; ref Wiley et al. (2012)
  Ki: 731 nM
[7]; [14]
  Ki: 38 nM

## Cc1c(C(=O)NN2CCCCC2)nn(-c2ccc(Cl)cc2Cl)c1-c1ccc(Cl)cc1 [Rimonabant, reference compound]
Food intake in mice [1]; 1 mg/kg i.p.
  decrease in feeding compared to vehicle: 47%
Food intake in mice [1]; 10 mg/kg i.p.
  decrease in feeding compared to vehicle: 41%
[4]; [18]
  SA, % inhibition of activity of vehicle control group (maximum effect): stim (10)
[8]; ref Wiley et al. (2012)
  %MPE, maximum possible antinociceptive effect in tail flick (maximum effect): inactive (10)
[6]; [19]
  RT, change in rectal temperature compared to pre-drug (maximum effect): inactive (10)

## CC1=CC[C@@H]2[C@@H](C1)c1c(O)cc(C(C)(C)CCCCCC(=O)NCCc3ccc(S(N)(=O)=O)cc3)cc1OC2(C)C [Compound O-1689, 7-[(6aR,10aR)-1-hydroxy-6,6,9-trimethyl-6a,7,10,10a-tetrahydro-6H-benzo[c]chromen-3-yl]-7-methyl-N-(4-sulfamoylphenethyl]octanamide]
Food intake in mice [1]; i.p., doses not stated in text (Fig. 2)
  effect on food intake: failed to affect food intake
[2]
  Ki: 38 nM
[11]
  SA, % inhibition of activity of vehicle control group (maximum effect): 46% (30)
[12]
  %MPE tail flick (maximum effect): inactive (30)

## O=C(NN1CCCCC1)c1nn(-c2ccc(Cl)cc2Cl)c2cc(Br)ccc12 [Compound O-1654, 6-bromo-1-(2,4-dichlorophenyl)–N-(piperidin-1-yl)-1H-indazole-3-carboxamide]
Food intake in mice [1]; doses up to 100 mg/kg i.p.
  effect on food intake: did not affect food intake
[2]
  Ki: 881 nM
[3]
  Ki: 1190 nM

## Cc1c(C(=O)NCC2CCC(CNS(C)(=O)=O)CC2)nn(-c2ccc(Cl)cc2Cl)c1-c1ccc(Cl)cc1 (centres unmarked) [13226–70, 5-(4-chlorophenyl)-1-(2,4-dichlorophenyl)–N-{[4-(methanesulfonamido-methyl)cyclohexyl]methyl}-4-methyl-1H-pyrazole-3-carboxamide]
Food intake in mice [1]; doses up to 30 mg/kg i.p.
  effect on food intake: failed to alter food intake

## CCCCC(C)c1ccc(-c2c(C)c(C(=O)NN3CCCCC3)nn2-c2ccc(Cl)cc2Cl)cc1 (centres unmarked) [Compound O-1690, 1-(2,4-dichlorophenyl)-5-[4-(hexan-2-yl)phenyl]-4-methyl-N-(piperidin-1-yl)-1H-pyrazole-3-carboxamide]
Food intake in mice [1]; doses up to 30 mg/kg i.p.
  effect on food intake: did not alter food intake
[4]; [20]
  SA (maximum effect): inactive (30)
[8]; ref Wiley et al. (2001)
  %MPE tail flick (maximum effect): inactive (30)
Ring immobility in mice; [20]
  RI (maximum effect): inactive (30)
[9]; ref Wiley et al., 2001
  activity in test battery when tested alone: inactive
[6]; ref Wiley et al. (2001)
  RT (maximum effect): inactive (30)
[7]; read-out: CB1 Ki (± SEM), displacement of [3H]CP55,940, ref Wiley et al. (2001)
  Ki: 2.6 nM

## Cc1c(C(=O)NN2CCCCC2)nn(-c2ccc(Cl)cc2Cl)c1-c1ccc(CCCCC[N+](=O)[O-])cc1 [Compound O-3259, 1-(2,4-dichlor-ophenyl)-4-methyl-5-(4-(5-nitropentyl)phenyl)–N-(piperidin-1-yl)-1H-pyrazole-3-carboxamide, reference compound]
Food intake in mice [10]
  dose (as low as) that suppressed eating: 1 mg/kg
[7]; [16]
  Ki: 1.2 nM

## 3-cyanopropyl carboxamide analog [Compound O-2155]
Food intake in mice [1]; 30 mg/kg i.p.
  decrease in feeding compared to vehicle: 55%
[4]; [18]
  SA, % inhibition of activity of vehicle control group (maximum effect): 86% (10)
[8]; ref Wiley et al. (2012)
  %MPE, maximum possible antinociceptive effect in tail flick (maximum effect): 89% (10)
Ring immobility in mice; [19]
  RI, % time immobile on elevated ring (maximum effect): 47% (10)
[9]; 10 mg/kg
  % of maximal cannabinoid agonist-like activity in each of the four tests: at least 50%
[5]; ref Wiley et al. (2012)
  Ki: 1850 nM
[7]; [14]
  Ki: 222 nM

## CCS(=O)(=O)NCCCCC(C)(C)c1cc(O)c2c(c1)OC(C)(C)[C@@H]1CC=C(C)C[C@@H]21 [Compound O-2113, N-{5-[(6aR,10aR)-1-hydroxy-6,6,9-tri-methyl-6a,7,10,10a-tetrahydro-6H-benzo[c]chromen-3-yl]-5-methylhexyl}ethanesulfonamide]
Food intake in mice [1]; 30 mg/kg i.p.
  decrease in feeding compared to vehicle: 97%
Food intake in mice [1]; i.p.
  dose that significantly decreased feeding: 30 mg/kg
[4]; ref Wiley et al. (2011)
  SA ED50 (95% confidence limits): 0.4 (0.1–1.8) mg/kg
[8]; ref Wiley et al. (2011)
  %MPE tail flick ED50 (95% confidence limits): 0.3 (0.1–1) mg/kg
[9]
  profile in test battery: exhibit agonist-like in vivo effects
[5]; ref Wiley et al. (2011)
  Ki: 0.08 nM
[6]; ref Wiley et al. (2011)
  RT ED50 (95% confidence limits): 1.4 (0.3–4.6) mg/kg
[7]; [15]
  Ki: 1.7 nM
